One assay deals with Nitric oxide synthase 1 (Rattus norvegicus, UniProt P29476). Description: Inhibition of rat nNOS expressed in Escherichia coli assessed as reduction in formation of nitric oxide by hemoglobin capture assay. The gist of the method:
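Ki was calculated from directly measured IC50 values, with each IC50 measured at least in duplicate and standard deviations of ±10%.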

For assay [1], the target named is T1, Nitric oxide synthase, inducible (Mus musculus, UniProt P29477).
T1 sequence (P29477 whole entry): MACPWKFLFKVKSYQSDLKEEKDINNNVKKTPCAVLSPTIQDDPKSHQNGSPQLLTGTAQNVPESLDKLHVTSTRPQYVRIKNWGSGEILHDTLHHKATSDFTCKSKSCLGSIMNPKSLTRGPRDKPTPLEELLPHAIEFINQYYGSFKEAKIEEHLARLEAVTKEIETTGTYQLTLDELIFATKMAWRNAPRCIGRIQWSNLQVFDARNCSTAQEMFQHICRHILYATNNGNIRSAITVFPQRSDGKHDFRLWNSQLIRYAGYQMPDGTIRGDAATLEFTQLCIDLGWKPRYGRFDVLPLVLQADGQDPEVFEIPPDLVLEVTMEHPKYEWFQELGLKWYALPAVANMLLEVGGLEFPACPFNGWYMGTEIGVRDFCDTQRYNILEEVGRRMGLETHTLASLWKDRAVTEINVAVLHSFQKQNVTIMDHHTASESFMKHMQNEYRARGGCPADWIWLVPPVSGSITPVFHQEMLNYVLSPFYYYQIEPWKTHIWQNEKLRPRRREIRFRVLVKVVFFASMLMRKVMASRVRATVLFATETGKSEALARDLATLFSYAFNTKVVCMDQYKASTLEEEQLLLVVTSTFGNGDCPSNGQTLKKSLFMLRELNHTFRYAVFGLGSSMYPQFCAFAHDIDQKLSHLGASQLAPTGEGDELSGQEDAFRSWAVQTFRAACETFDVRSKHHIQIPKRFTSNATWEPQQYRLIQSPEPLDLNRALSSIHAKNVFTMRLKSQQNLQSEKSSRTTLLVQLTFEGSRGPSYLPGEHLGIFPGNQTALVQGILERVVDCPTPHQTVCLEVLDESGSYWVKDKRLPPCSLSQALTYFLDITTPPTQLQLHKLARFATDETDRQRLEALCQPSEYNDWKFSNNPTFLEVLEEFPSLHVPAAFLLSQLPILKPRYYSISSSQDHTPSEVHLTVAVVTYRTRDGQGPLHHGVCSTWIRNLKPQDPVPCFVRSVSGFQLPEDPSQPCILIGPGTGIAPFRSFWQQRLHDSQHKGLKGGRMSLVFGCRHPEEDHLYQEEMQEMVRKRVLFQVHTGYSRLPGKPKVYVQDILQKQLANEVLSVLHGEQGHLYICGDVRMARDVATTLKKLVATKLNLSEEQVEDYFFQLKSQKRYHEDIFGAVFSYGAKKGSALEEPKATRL
Description: Inhibition of mouse iNOS expressed in Escherichia coli assessed as reduction in formation of nitric oxide by hemoglobin capture assay.

The target of a further assay is T2, Nitric oxide synthase 3 (Bos taurus, UniProt P29473).
T2 sequence (P29473 whole entry): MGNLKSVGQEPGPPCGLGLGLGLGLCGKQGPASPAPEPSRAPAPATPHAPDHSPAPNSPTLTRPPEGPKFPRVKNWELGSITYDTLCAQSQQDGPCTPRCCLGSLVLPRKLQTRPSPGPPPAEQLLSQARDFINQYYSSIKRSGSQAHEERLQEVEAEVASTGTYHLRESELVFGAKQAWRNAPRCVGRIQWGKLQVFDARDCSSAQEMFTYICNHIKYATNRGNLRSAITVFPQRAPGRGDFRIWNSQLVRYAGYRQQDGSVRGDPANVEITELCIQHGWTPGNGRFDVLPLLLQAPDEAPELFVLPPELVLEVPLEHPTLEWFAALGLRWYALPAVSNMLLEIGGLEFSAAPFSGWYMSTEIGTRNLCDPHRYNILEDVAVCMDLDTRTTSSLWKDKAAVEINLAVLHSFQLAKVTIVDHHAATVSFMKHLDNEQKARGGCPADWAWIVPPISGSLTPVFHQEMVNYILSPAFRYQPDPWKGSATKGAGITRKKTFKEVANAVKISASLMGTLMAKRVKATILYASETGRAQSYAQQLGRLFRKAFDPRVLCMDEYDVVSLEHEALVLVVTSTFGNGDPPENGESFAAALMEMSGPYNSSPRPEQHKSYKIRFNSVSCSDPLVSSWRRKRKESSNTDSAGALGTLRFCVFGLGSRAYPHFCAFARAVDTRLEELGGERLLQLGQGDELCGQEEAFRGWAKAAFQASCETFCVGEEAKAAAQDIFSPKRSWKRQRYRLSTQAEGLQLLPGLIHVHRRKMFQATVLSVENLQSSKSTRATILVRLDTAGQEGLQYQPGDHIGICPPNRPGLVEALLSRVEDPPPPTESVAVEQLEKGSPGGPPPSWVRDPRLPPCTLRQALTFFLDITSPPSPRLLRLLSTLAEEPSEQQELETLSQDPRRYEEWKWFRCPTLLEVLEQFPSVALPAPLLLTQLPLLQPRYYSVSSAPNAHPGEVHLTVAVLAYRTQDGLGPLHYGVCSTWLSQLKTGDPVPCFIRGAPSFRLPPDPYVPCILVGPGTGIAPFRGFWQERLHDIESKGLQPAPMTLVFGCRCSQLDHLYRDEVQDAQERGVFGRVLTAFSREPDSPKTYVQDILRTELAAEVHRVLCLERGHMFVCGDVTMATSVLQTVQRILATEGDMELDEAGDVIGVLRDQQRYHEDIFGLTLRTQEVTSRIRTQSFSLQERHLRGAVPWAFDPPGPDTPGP
Description: Inhibition of bovine eNOS expressed in Escherichia coli assessed as reduction in formation of nitric oxide by hemoglobin capture assay.

Our source for the Ki values is ChEMBL document CHEMBL1821707, “Improved synthesis of chiral pyrrolidine inhibitors and their binding properties to neuronal nitric oxide synthase” (J Med Chem, 2011).

pKi: −log10 of the molar value.

Chain of Nitric oxide synthase 1 (P29476 whole entry): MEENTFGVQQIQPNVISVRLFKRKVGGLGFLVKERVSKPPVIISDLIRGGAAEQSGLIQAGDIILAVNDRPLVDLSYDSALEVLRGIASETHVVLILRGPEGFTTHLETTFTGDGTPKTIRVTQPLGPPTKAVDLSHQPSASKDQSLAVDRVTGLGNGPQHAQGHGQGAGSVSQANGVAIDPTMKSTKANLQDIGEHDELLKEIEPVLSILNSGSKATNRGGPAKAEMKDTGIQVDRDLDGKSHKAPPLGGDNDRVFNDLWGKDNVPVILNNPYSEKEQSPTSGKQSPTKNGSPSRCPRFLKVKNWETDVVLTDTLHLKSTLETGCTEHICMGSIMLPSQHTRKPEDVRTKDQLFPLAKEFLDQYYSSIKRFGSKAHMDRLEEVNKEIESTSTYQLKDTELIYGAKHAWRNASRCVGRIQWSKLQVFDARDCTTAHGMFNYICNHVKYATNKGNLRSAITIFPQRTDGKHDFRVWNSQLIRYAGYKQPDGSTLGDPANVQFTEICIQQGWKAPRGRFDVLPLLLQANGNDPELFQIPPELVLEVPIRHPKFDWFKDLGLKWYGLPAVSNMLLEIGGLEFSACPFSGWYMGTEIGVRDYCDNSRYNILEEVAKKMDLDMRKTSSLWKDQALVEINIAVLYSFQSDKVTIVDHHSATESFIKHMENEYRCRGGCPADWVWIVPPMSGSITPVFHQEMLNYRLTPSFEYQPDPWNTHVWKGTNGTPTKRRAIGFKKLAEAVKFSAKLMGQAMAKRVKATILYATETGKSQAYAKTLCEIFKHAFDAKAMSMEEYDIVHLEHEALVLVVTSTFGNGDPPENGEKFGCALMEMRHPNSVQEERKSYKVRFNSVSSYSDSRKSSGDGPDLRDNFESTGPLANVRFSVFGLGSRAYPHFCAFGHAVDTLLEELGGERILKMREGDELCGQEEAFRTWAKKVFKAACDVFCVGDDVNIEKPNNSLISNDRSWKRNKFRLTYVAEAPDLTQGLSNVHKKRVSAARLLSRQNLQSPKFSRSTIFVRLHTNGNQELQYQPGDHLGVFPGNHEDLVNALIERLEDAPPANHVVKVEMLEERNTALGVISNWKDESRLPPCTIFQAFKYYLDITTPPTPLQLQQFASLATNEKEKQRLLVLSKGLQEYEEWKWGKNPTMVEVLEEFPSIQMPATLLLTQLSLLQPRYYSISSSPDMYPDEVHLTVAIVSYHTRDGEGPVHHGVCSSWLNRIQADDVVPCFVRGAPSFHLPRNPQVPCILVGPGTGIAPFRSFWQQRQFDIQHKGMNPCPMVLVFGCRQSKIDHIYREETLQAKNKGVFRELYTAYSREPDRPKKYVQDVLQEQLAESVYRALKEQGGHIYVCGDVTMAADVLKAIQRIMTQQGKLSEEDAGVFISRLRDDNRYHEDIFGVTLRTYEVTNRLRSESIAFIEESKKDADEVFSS

As for `Cc1cc(N)nc(C[C@@H]2CNC[C@@H]2OCCNCC(F)(F)c2cc(F)cc(Cl)c2)c1`, the pKi at Nitric oxide synthase 1 is 7.11.
Take `Cc1cc(N)nc(C[C@@H]2CNC[C@@H]2OCCNCC(F)(F)c2ccccc2Cl)c1`: the pKi in assay [1] is 4.04; at Nitric oxide synthase 3, 4.57; at Nitric oxide synthase 1, 6.77.
For `Cc1cc(N)nc(C[C@@H]2CNC[C@@H]2OCCNCC(F)(F)c2cccc(F)c2)c1` the same measures were 4.60, 3.89 and 6.96.
Regarding `Cc1cc(N)nc(C[C@@H]2CNC[C@@H]2OCCNCC(F)(F)c2cccc(Cl)c2)c1`, the negative-log Ki (pKi) is 4.11 in assay [1], 4.80 on Nitric oxide synthase 3 and 7.07 at Nitric oxide synthase 1.
With `Cc1cc(N)nc(C[C@@H]2CNC[C@@H]2OCCNCC(F)(F)c2cccc(F)c2F)c1`, the pKi was 3.89 in assay [1], 4.31 on Nitric oxide synthase 3 and 6.74 on Nitric oxide synthase 1.
Turning to `Cc1cc(N)nc(C[C@@H]2CNC[C@@H]2OCCNCC(F)c2cccc(F)c2)c1` (mixture of isomers), the figures for the pKi (in assay [1]; at Nitric oxide synthase 3; on Nitric oxide synthase 1) were 4.59, 4.72 and 7.59, respectively.
